Source: ChEMBL document CHEMBL3526009, “Breast cancer resistance protein (ABCG2) determines distribution of genistein phase II metabolites: reevaluation of the roles of ABCG2 in the disposition of genistein” (Drug Metab Dispos, 2012)

Experiments:
[1] = Cmax in BCRP-/- mouse at 20 mg/kg, ip; assay type: ADME, organism-based; design: dose 20 mg/kg, route intraperitoneal; conditions: in vivo
Summary of the method: (§1)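 Male FVB or Bcrp1(−/−) mice (6–10 weeks), nonsoy chow ≥1 week, fasted 12 h. Single i.p. 20 mg/kg from 2 mg/ml solution in 100 mM sodium bicarbonate–PEG 300 (7:3), pH 10; n = 5. Serial tail blood at 10 time points under isoflurane; whole-blood genistein and conjugates by UPLC-MS/MS; noncompartmental analysis.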

[2] = Drug metabolism in BCRP-/- mouse colon S9 fraction assessed as compound glucuronidation rate at 10 uM by UPLC-MS/MS analysis; assay type: ADME, tissue-based; conditions: s9, 10 µM
Summary of the method: (§2)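 S9 from liver, small intestine or colon of FVB or Bcrp1(−/−) mice, 1 mg/ml protein, with 10 μM genistein in 50 mM potassium phosphate pH 7.4, 0.88 mM MgCl2, 4.4 mM saccharolactone, 0.022 mg/ml alamethicin. Glucuronidation started with 3.5 mM UDPGA; sulfation used 0.1 mM PAPS instead. 37°C, 60 min; n = 4.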

[3] = Drug metabolism in wild-type FVB mouse hepatic S9 fraction assessed as compound sulfation rate at 10 uM by UPLC-MS/MS analysis; assay type: ADME, Liver; conditions: s9, 10 µM; summary of the method: as §2
[4] = Drug metabolism in wild-type FVB mouse colon S9 fraction assessed as compound glucuronidation rate at 10 uM by UPLC-MS/MS analysis; assay type: ADME, tissue-based; conditions: s9, 10 µM; summary of the method: as §2
Colon = assay: Drug uptake in wild-type FVB mouse colon at 10 uM by UPLC-MS/MS analysis; assay type: ADME, tissue-based; conditions: in vivo
Summary of the method: (§3)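 In situ perfusion in FVB or Bcrp1(−/−) mice (n = 4): small intestine and colon (8–12 cm each) perfused together with 10 μM genistein in HBSS pH 7.4, 0.191 ml/min, 37°C. After 30-min washout, perfusate sampled at 60, 90, 120, 150 min; runs discarded if water flux >10% per 10 cm. Percent absorbed by UPLC-MS/MS.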

[5] = Elimination rate constant in wild-type FVB mouse at 20 mg/kg, ip; assay type: ADME, organism-based; design: dose 20 mg/kg, route intraperitoneal; conditions: in vivo; summary of the method: as §1
[6] = AUC ( 0 to t) in BCRP-/- mouse at 2 mg/kg, po; assay type: ADME, organism-based; design: dose 2 mg/kg, route oral; conditions: plasma
Summary of the method: (§4)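 Male wild-type FVB or Bcrp1(−/−) mice (6–10 weeks) on nonsoy chow ≥1 week, fasted 12 h with water, refed at 4 h. Oral gavage of 2 or 20 mg/kg as 4 mg/ml suspension in oral suspending vehicle; n = 5. Tail-snip blood at 10 time points under isoflurane, whole blood by UPLC-MS/MS (MRM); noncompartmental analysis.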

[7] = Cmax in BCRP-/- mouse at 2 mg/kg, po; assay type: ADME, organism-based; design: dose 2 mg/kg, route oral; conditions: in vivo; summary of the method: as §4
Mus musculus [8] = assay: Elimination rate constant in BCRP-/- mouse at 20 mg/kg, ip; assay type: ADME, organism-based; design: dose 20 mg/kg, route intraperitoneal; conditions: in vivo; summary of the method: as §1
[9] = AUC ( 0 to t) in wild-type FVB mouse at 20 mg/kg, ip; assay type: ADME, organism-based; design: dose 20 mg/kg, route intraperitoneal; conditions: plasma; summary of the method: as §1
[10] = Drug transport in human Caco2 cells assessed as basolateral excretion of compound at 2 uM after 4 hrs by UPLC-MS/MS analysis in presence of BCRP inhibitor Ko143; assay type: ADME, cell-based; conditions: caco-2, 4 h
Summary of the method: (§5)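 Caco-2 TC7 monolayers on 3 μm polycarbonate inserts, used 19–22 days post-seeding (TEER ≥460 Ω/cm2). Genistein 2 or 10 μM in HBSS pH 7.4 applied apically, ±5 μM Ko143 apically; sampling both sides at 0–4 h hourly with replacement, triplicate. Genistein and four conjugates plus intracellular amounts at 4 h by UPLC-MS/MS; mass balance versus dose added.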

BCRP = assay: Drug recovery in human Caco2 cells at 2 to 10 uM after 4 hrs by UPLC-MS/MS analysis in presence of BCRP inhibitor Ko143; assay type: ADME, cell-based; conditions: Caco-2, with Ko143 (BCRP inhibitor, concentration not stated), read-out: Drug recovery; summary of the method: as §5
Mus musculus [11] = organism: Mus musculus; assay: Drug uptake in BCRP-/- mouse colon at 10 uM by UPLC-MS/MS analysis; assay type: ADME, organism-based; conditions: in vivo; summary of the method: as §3
[12] = AUC (0 to 3 hrs) in BCRP-/- mouse at 50 mg/kg, po; assay type: ADME, organism-based; design: time < 3 hr, dose 50 mg/kg, route oral; conditions: plasma
[13] = Biliary excretion in BCRP-/- mouse measured after 2.5 hrs post intestinal perfusion by UPLC-MS/MS analysis; assay type: ADME; conditions: bile, read-out: Drug excretion
Summary of the method: (§6)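 Gallbladder bile taken after 2.5 h of simultaneous small intestine/colon perfusion with 10 μM genistein (HBSS pH 7.4, 0.191 ml/min) in FVB or Bcrp1(−/−) mice (n = 4). Bile diluted 20-fold in HBSS, daidzein internal standard in acetonitrile added, dried and reconstituted. Genistein and conjugates quantified by UPLC-MS/MS.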

[14] = Drug metabolism in wild-type FVB mouse small intestine S9 fraction assessed as compound sulfation rate at 10 uM by UPLC-MS/MS analysis; assay type: ADME, tissue-based; conditions: s9, 10 µM; summary of the method: as §2
[15] = Drug metabolism in wild-type FVB mouse colon S9 fraction assessed as compound sulfation rate at 10 uM by UPLC-MS/MS analysis; assay type: ADME, tissue-based; conditions: s9, 10 µM; summary of the method: as §2
[16] = Drug metabolism in BCRP-/- mouse hepatic S9 fraction assessed as compound glucuronidation rate at 10 uM by UPLC-MS/MS analysis; assay type: ADME, Liver; conditions: s9, 10 µM; summary of the method: as §2
[17] = Drug metabolism in BCRP-/- mouse small intestine S9 fraction assessed as compound glucuronidation rate at 10 uM by UPLC-MS/MS analysis; assay type: ADME, tissue-based; conditions: s9, 10 µM; summary of the method: as §2
Mus musculus [18] = organism: Mus musculus; assay: Drug uptake in BCRP-/- mouse small intestine at 10 uM by UPLC-MS/MS analysis; assay type: ADME, organism-based; conditions: in vivo; summary of the method: as §3
[19] = Cmax in wild-type FVB mouse at 20 mg/kg, ip; assay type: ADME, organism-based; design: dose 20 mg/kg, route intraperitoneal; conditions: in vivo; summary of the method: as §1
[20] = Drug recovery in human Caco2 cells at 2 to 10 uM after 4 hrs by UPLC-MS/MS analysis; assay type: ADME, cell-based; conditions: Caco-2, read-out: Drug recovery; summary of the method: as §5
Intestine = assay: Drug uptake in wild-type FVB mouse small intestine at 10 uM by UPLC-MS/MS analysis; assay type: ADME, tissue-based; conditions: in vivo; summary of the method: as §3
[21] = Drug metabolism in wild-type FVB mouse small intestine S9 fraction assessed as compound glucuronidation rate at 10 uM by UPLC-MS/MS analysis; assay type: ADME, tissue-based; conditions: s9, 10 µM; summary of the method: as §2
[22] = Drug metabolism in BCRP-/- mouse small intestine S9 fraction assessed as compound sulfation rate at 10 uM by UPLC-MS/MS analysis; assay type: ADME, tissue-based; conditions: s9, 10 µM; summary of the method: as §2
[23] = Cmax in wild-type FVB mouse at 20 mg/kg, po; assay type: ADME, organism-based; design: dose 20 mg/kg, route oral; conditions: in vivo; summary of the method: as §4
[24] = Cmax in BCRP-/- mouse at 8 mg/kg, po; assay type: ADME, organism-based; design: dose 8 mg/kg, route oral; conditions: in vivo
[25] = AUC ( 0 to t) in BCRP-/- mouse at 20 mg/kg, po; assay type: ADME, organism-based; design: dose 20 mg/kg, route oral; conditions: plasma; summary of the method: as §4
[26] = Elimination rate constant in BCRP-/- mouse at 2 mg/kg, po; assay type: ADME, organism-based; design: dose 2 mg/kg, route oral; conditions: in vivo; summary of the method: as §4
[27] = Drug metabolism in BCRP-/- mouse hepatic S9 fraction assessed as compound sulfation rate at 10 uM by UPLC-MS/MS analysis; assay type: ADME, Liver; conditions: s9, 10 µM; summary of the method: as §2
Mus musculus [28] = assay: Half life in BCRP-/- mouse at 20 mg/kg, ip; assay type: ADME, organism-based; design: dose 20 mg/kg, route intraperitoneal; conditions: in vivo; summary of the method: as §1
[29] = Drug metabolism in BCRP-/- mouse colon S9 fraction assessed as compound sulfation rate at 10 uM by UPLC-MS/MS analysis; assay type: ADME, tissue-based; conditions: s9, 10 µM; summary of the method: as §2
Blood = assay: Drug metabolism in Wistar rat blood at 3.8 uM after 4 hrs by UPLC-MS/MS analysis; assay type: ADME, tissue-based
Summary of the method: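 Glucuronide mix (G-7-G plus G-4′-G, 3 μM) with 3.8 μM genistein incubated in fresh Wistar rat blood, 37°C shaking bath up to 4 h; sulfate runs used 0.8 μM sulfates plus 2.2 μM aglycone. Samples at 0, 60, 120, 240 min quenched with acetonitrile/daidzein, analysed by UPLC-MS/MS; 50 mM phosphate buffer pH 7.4 as negative control; n = 3.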

[30] = Half life in wild-type FVB mouse at 20 mg/kg, ip; assay type: ADME, organism-based; design: dose 20 mg/kg, route intraperitoneal; conditions: in vivo; summary of the method: as §1
[31] = AUC ( 0 to t) in wild-type FVB mouse at 20 mg/kg, po; assay type: ADME, organism-based; design: dose 20 mg/kg, route oral; conditions: plasma; summary of the method: as §4
[32] = Cmax in BCRP-/- mouse at 50 mg/kg, po; assay type: ADME, organism-based; design: dose 50 mg/kg, route oral; conditions: in vivo
[33] = Half life in BCRP-/- mouse at 2 mg/kg, po; assay type: ADME, organism-based; design: dose 2 mg/kg, route oral; conditions: in vivo; summary of the method: as §4
[34] = Cmax in BCRP-/- mouse at 20 mg/kg, po; assay type: ADME, organism-based; design: dose 20 mg/kg, route oral; conditions: in vivo; summary of the method: as §4
[35] = Drug metabolism in wild-type FVB mouse hepatic S9 fraction assessed as compound glucuronidation rate at 10 uM by UPLC-MS/MS analysis; assay type: ADME, Liver; conditions: s9, 10 µM; summary of the method: as §2
[36] = AUC ( 0 to t) in BCRP-/- mouse at 20 mg/kg, ip; assay type: ADME, organism-based; design: dose 20 mg/kg, route intraperitoneal; conditions: plasma
[37] = AUC (0 to 3 hrs) in wild-type FVB mouse at 50 mg/kg, po; assay type: ADME, organism-based; design: time < 3 hr, dose 50 mg/kg, route oral; conditions: plasma
[38] = AUC ( 0 to t) in wild-type FVB mouse at 2 mg/kg, po; assay type: ADME, organism-based, Plasma; design: dose 2 mg/kg, route oral; summary of the method: as §4
[39] = Cmax in wild-type FVB mouse at 2 mg/kg, po; assay type: ADME, organism-based; design: dose 2 mg/kg, route oral; conditions: in vivo; summary of the method: as §4
[40] = Biliary excretion in wild-type FVB mouse measured after 2.5 hrs post intestinal perfusion by UPLC-MS/MS analysis; assay type: ADME; conditions: bile, read-out: Drug excretion; summary of the method: as §6

In the case of `O=c1c(-c2ccc(O)cc2)coc2cc(O)cc(O)c12` [GENISTEIN], the Cmax [1] is reported as 4420 nM, the Drug metabolism [2] is reported as 117 pmol/min/mg and the Drug metabolism [3] is reported as 13.3 pmol/min/mg. For the same compound, the Drug metabolism [4] was 78 pmol/min/mg, the Drug uptake (Colon) was 46% and the k el [5] was 6.39e-05 s⁻¹. The AUC(0-t) [6] was 0.71 µM·h, the Cmax [7] was 230 nM and the Kel (Mus musculus [8]) was 0.52 h⁻¹. For the same compound, the AUC(0-t) [9] was 10 µM·h, the Drug transport [10] was “Not Active” and the recovery at 4 h, up to 10 µM (BCRP) was 87.8%. The Drug uptake (Mus musculus [11]) was 52%, the AUC(0-t) at 3 h [12] was 5 µM·h and the concentration at 2.5 h [13] was 9100 nM. For the same compound, the Drug metabolism [14] was “metabolite_not_detected”, the Drug metabolism [15] was 26.5 pmol/min/mg and the Drug metabolism [16] was 2737 pmol/min/mg. For the same compound, the Drug metabolism [17] was “metabolite_not_detected”, the Drug uptake (Mus musculus [18]) was 74% and the Cmax [19] was 2680 nM. For the same compound, the recovery at 4 h, up to 10 µM [20] was 92.3%, the Drug uptake (Intestine) was 87% and the Drug metabolism [21] was “metabolite_not_detected”. The Drug metabolism [22] was “metabolite_not_detected”, the Cmax [23] was 650 nM and the Cmax [24] was 1100 nM. The AUC(0-t) [25] was 16.4 µM·h, the k el [26] was 7.5e-05 s⁻¹ and the Drug metabolism [27] was 7.9 pmol/min/mg. The t1/2 (Mus musculus [28]) was 2.8 h, the Drug metabolism [29] was 15.2 pmol/min/mg and the Stability (Blood) was “Stable”. For the same compound, the half-life [30] was 4.8 h, the AUC(0-t) [31] was 6.05 µM·h and the Cmax [32] was 200 nM. For the same compound, the half-life [33] was 3.8 h, the Cmax [34] was 3350 nM and the Drug metabolism [35] was 1299 pmol/min/mg. The AUC(0-t) [36] was 11.5 µM·h, the AUC(0-t) at 3 h [37] was 0.9 µM·h and the AUC(0-t) [38] was 0.36 µM·h. It also gave a Cmax [39] of 100 nM and a concentration at 2.5 h [40] of 9900 nM.
